The subject of series [1] is Kidney. As to the kind of experiment: Drug uptake in kidney of athymic nude mouse xenografted with human HT-29 cells at 4 to 8 MBq, iv after 10 to 60 mins by gamma-counting analysis. The note with it: in vivo. It counts as ADME, organism-based. The essentials: (§1)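 Biodistribution in nude mice carrying HT29 xenografts with 7–10 mm tumor diameter. Tissues were sampled at 10, 30 and 60 min post-injection. Uptake is expressed as % ID/g, and tumor-to-organ ratios were also calculated. Values are mean ± SD from two animals.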

Series [2] concerns Blood. As to the kind of experiment: Drug uptake in blood of athymic nude mouse transfected with human HT-29 cells at 4 to 8 MBq, iv after 10 to 60 mins by gamma-counting analysis. It counts as ADME, organism-based. The note with it: in vivo. The method, boiled down:
as §1

The subject of series [3] is Tumour. Briefly: Drug uptake in tumor of athymic nude mouse xenografted with human HT-29 cells at 4 to 8 MBq, iv after 60 mins by gamma-counting analysis. It counts as ADME, organism-based, Neoplasm. The note with it: in vivo, 1 h. The method, boiled down: as §1
Series [4] has as its system Brain. As to the kind of experiment: Drug uptake in Sprague-Dawley rat brain by autoradiography. It counts as ADME, tissue-based. The note with it: in vivo.
For series [5], the system named is Tumour. Briefly: Drug uptake in tumor of athymic nude mouse transfected with human HT-29 cells at 1 to 3 MBq, iv after 45 to 65 mins by PET imaging analysis. It counts as ADME, organism-based, Neoplasm. The note with it: in vivo. The method, boiled down: (§2)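 Small-animal PET of HT29 xenografted nude mice (tumor diameter 7–10 mm), with images taken 45–65 min post-injection. Tumor uptake was quantified by μPET as % ID/g. For blocking, 3 mg/kg of the […] NTS1 ligand SR142948A was co-injected with the tracer. Values are mean ± SEM from 4 animals.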

The test system of series [6] is Tumour. Briefly: Drug uptake in tumor of athymic nude mouse xenografted with human HT-29 cells at 4 to 8 MBq, iv after 10 mins by gamma-counting analysis. It counts as ADME, organism-based, Neoplasm. The note with it: in vivo. The essentials:
as §1
(In general: In xenograft studies the graft and the host belong to different species.)

A short description of series [7]: Octanol-water partition coefficient, log D of the compound at pH 7.4 by gamma-counting analysis. It counts as physicochemical.
The subject of series [8] is Serum. As to the kind of experiment: Metabolic stability in human serum after 5 to 180 mins by radio-HPLC analysis. It counts as ADME, cell-free.
The nature of series [9]: Metabolic stability in blood of athymic nude mouse transfected with human HT-29 cells at 4 to 8 MBq, iv after 10 mins by radio-HPLC analysis. It counts as ADME, organism-based. The note with it: read-out: Stability. The essentials: (§3)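 Blood samples were taken from HT29 xenografted nude mice at 10 and 30 min post-injection. Intact tracer was quantified by radio-HPLC. Radiochemical purity of the injected tracer was above 99% by radio-HPLC.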

Series [10] in a line: Metabolic stability in blood of athymic nude mouse xenografted with human HT-29 cells at 4 to 8 MBq, iv after 30 mins by radio-HPLC analysis. The note with it: read-out: Stability. It counts as ADME, organism-based. The essentials: as §3
Series [11] has as its system Tumour. As to the kind of experiment: Drug uptake in tumor of athymic nude mouse transfected with human HT-29 cells at 1 to 3 MBq, iv after 45 to 65 mins by PET imaging analysis in presence of SR142948A. It counts as ADME, organism-based, Neoplasm. The note with it: in vivo. The method, boiled down: as §2
Series [12] has as its system Nucleic Acid. Briefly: Ratio of drug uptake in tumor to kidney of athymic nude mouse transfected with human HT-29 cells at 4 to 8 MBq, iv after 60 mins by gamma-counting analysis. It counts as ADME, organism-based. The note with it: in vivo, 1 h. The method, boiled down:
(§4)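 [18F]-labelled tracer (radiochemical purity >99% by radio-HPLC) injected into nude mice bearing HT29 xenografts with 7–10 mm tumour diameter. Organ and tumour uptake were measured as % ID/g at 10, 30 and 60 min post-injection. Tumour-to-organ ratios were derived from these values and reported as mean ± SD of two animals.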

Series [13] concerns Nucleic Acid. As to the kind of experiment: Ratio of drug uptake in tumor to blood of athymic nude mouse xenografted with human HT-29 cells at 4 to 8 MBq, iv after 10 to 60 mins by gamma-counting analysis. It counts as ADME, organism-based. The note with it: tumour. The essentials:
as §4

The subject of series [14] is Liver. Briefly: Drug uptake in liver of athymic nude mouse transfected with human HT-29 cells at 4 to 8 MBq, iv after 10 to 60 mins by gamma-counting analysis. It counts as ADME, organism-based. The note with it: in vivo. The method, boiled down: as §1
Series [15] concerns the target Neurotensin receptor type 2 (Homo sapiens, UniProt O95665). Briefly: Displacement of [3H]NT(8 to 13) from human NTS2 receptor expressed in HEK293 cells. It counts as cell-based. On the technique in general: In a radioligand displacement assay an active substance lowers the binding of a labelled ligand.
In series [16] the target is Neurotensin receptor type 1 (Rattus norvegicus) (UniProt P20789). Briefly: Binding affinity to NTS1 receptor in Sprague-Dawley rat brain at 10 MBq after 60 mins by autoradiography. The note with it: 10 M, tested as the 18F-labelled form.
Chain of Neurotensin receptor type 1 (Rattus norvegicus) (P20789 whole entry): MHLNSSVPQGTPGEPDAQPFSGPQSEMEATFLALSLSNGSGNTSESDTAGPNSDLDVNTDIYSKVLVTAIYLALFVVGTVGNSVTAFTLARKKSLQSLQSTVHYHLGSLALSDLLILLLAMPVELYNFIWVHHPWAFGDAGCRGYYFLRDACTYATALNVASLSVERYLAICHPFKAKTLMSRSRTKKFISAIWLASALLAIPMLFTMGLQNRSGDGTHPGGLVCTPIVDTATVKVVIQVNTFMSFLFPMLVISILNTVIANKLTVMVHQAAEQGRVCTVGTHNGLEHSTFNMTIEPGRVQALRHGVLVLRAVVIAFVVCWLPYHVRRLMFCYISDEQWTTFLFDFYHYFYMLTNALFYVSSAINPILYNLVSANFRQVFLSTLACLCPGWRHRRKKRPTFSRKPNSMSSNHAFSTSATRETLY
For series [17] the target is unchanged. Briefly: Binding affinity to NTS1 receptor in Sprague-Dawley rat brain at 10 MBq after 60 mins by autoradiography in presence of neurotensin. The note with it: 10 M, tested as the 18F-labelled form.
Series [18] has as its target Neurotensin receptor type 1 (Homo sapiens, UniProt P30989). As to the kind of experiment: Displacement of [3H]neurotensin from human NTS1 receptor expressed in CHO cells. It counts as cell-based.
The target in series [19] is Neurotensin receptor type 1 (Rattus norvegicus) (UniProt P20789). As to the kind of experiment: Binding affinity to NTS1 receptor in Sprague-Dawley rat brain at 10 MBq after 60 mins by autoradiography in presence of H-Arg-Arg-Pro-N-h-Tyr-Ile-Leu-OH. The note with it: 10 M, tested as the 18F-labelled form.
The target of series [20] is T1, Neurotensin receptor type 2 (Rattus norvegicus) (UniProt Q63384).
T1 sequence (whole entry): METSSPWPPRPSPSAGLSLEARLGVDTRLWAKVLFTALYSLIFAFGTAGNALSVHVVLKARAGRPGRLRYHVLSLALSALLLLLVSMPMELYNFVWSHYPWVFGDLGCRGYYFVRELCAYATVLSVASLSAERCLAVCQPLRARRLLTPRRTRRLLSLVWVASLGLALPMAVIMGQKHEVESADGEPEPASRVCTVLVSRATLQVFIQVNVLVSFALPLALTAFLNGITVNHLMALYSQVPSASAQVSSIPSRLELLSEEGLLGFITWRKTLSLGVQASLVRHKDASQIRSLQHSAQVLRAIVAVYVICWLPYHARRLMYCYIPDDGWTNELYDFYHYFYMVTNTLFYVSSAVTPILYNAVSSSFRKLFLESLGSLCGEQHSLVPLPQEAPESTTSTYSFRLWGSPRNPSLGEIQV
As to the kind of experiment: Binding affinity to NTS2 receptor in Sprague-Dawley rat brain cortex at 10 MBq after 60 mins by autoradiography in presence of H-Arg-Arg-Pro-N-h-Tyr-Ile-Leu-OH. The note with it: 10 M, tested as the 18F-labelled form.

Structures are written as SMILES. pKi: −log10 of the molar value. The source made the active and inactive calls. No cut-off for these calls is given here. Bounds are passed on as bounds.

Chain of Neurotensin receptor type 1 (P30989 whole entry): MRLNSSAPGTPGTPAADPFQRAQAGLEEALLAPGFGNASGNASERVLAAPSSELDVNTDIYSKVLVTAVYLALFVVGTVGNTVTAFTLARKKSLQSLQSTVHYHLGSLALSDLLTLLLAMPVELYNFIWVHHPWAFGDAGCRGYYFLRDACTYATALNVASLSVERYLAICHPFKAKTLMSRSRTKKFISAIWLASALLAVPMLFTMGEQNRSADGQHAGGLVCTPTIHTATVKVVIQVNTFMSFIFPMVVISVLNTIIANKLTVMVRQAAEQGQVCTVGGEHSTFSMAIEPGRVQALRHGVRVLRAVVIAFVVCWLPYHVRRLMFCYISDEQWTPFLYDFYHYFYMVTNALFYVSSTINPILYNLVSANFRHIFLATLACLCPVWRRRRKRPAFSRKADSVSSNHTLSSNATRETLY
Chain of Neurotensin receptor type 2 (O95665 whole entry): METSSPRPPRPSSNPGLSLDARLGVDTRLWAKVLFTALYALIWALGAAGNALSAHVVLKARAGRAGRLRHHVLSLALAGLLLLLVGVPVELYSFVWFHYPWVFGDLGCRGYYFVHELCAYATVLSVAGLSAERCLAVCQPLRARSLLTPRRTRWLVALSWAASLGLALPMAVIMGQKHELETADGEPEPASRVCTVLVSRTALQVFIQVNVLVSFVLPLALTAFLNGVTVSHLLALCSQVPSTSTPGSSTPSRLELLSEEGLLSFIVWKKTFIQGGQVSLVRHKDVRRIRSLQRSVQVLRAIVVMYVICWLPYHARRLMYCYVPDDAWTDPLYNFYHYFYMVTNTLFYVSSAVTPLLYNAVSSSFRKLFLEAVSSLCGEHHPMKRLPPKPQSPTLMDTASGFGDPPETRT

Consider `COc1cccc(OC)c1-c1cc(C(=O)NC2(C(=O)O)C3CC4CC(C3)CC2C4)nn1-c1ccc(C(=O)N(C)CCCN(C)CCCCc2cn([C@@H]3O[C@H](CO)[C@@H](O)[C@H](O)[C@H]3[18F])nn2)cc1C(C)C` (some centres not stated), for which the Drug uptake entry in series [1] is given as “Active”; in series [2], “Not Active”; in series [3] it was 0.74 % ID/g; in [4], “Not Active”; in series [5] it was “Active”; in series [6], 0.84 % ID/g. The Drug uptake result in series [11] and in [14] was “Not Active” each time. Also, the logD in [7] is -0.24. In addition, in series [8], the Stability entry was “Stable”. Moreover, in [9], the remaining at 10 min was > 98%. In [10], the remaining at 0.5 h was > 98%. For the same compound, the Ratio in series [12] is recorded as 8; in series [13], 0.3.

Regarding `COc1cccc(OC)c1-c1cc(C(=O)NC2(C(=O)O)C3CC4CC(C3)CC2C4)nn1-c1ccc(C(=O)N(C)CCCN(C)CCCCc2cn([C@@H]3O[C@H](CO)[C@@H](O)[C@H](O)[C@H]3F)nn2)cc1C(C)C` (some centres not stated), the figures for the pKi in [15] and in [18] were 7.16 and 9.01, respectively. Moreover, the outcome in [16], in series [17], in series [19] and in [20] was Active.

`COc1cccc(OC)c1-c1cc(C(=O)NC2(C(=O)O)C3CC4CC(C3)CC2C4)nn1-c1ccc(C(=O)N(C)CCCN(C)C)cc1C(C)C` (configuration not stated): the figures for the pKi in series [15] and in series [18] were 7.13 and 9.00, respectively.

As usually defined, the logD is lipophilicity at a set pH, counting ionised and neutral species. Usually pKi stands for the negative decadic logarithm of the Ki, by convention in mol/L. The low end stands for a large Ki, the high end for a small Ki.
